Data on three compounds can be found in article PMC8458252 (Circulation. Heart failure, 2021).

Some results are limits rather than exact numbers.

Series [1] is described as follows: Plasma pharmacokinetics after single oral dose in HFrEF patients. In kind it is in vivo, human. The procedure, abridged: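 After a single oral liquid dose (10, 30 or 90 mg) in fasted HFrEF patients, plasma was drawn pre-dose and at 5, 15, 30, 45, 90 and 120 min on Day 1, and again on Day 5. Parameters: AUC 0–2 h, Cmax, Tmax, lag time. Half-life was estimated from Day 5 levels relative to peak. Data analysed by two-way repeated-measures ANOVA.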

Series [2] concerns HFrEF patients. The series is described as follows: Supine and orthostatic blood pressure and heart rate in HFrEF patients. The format is in vivo, human. A digest of the protocol:
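Fasted HFrEF patients were randomised 3:1 to one oral liquid dose (10, 30 or 90 mg) or placebo. Supine BP and HR were taken by automated cuff every 10 min from 30 min pre-dose to 120 min post-dose, then every 30 min to 5 h. Orthostatic readings were taken at 60 ± 5 and 240 ± 15 min and on Day 5, after 1, 3 and 5 min standing. Time course versus placebo by ANCOVA; orthostatic change by ANOVA.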

In series [3] the test system is HFrEF patients. In words: Echo-Doppler hemodynamics, baseline versus 2 hours post-dose, in HFrEF patients. In kind it is in vivo, human. The procedure, abridged: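 Single oral dose (10, 30 or 90 mg, or placebo; randomised 3:1; n=9/dose) in fasted HFrEF patients. Transthoracic 2D Doppler echo at baseline and 120 ± 15 min, read blinded in a core lab. Cuff BP/HR taken at imaging. Outputs: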

Series [4] relates to HFrEF patients. In words: Tolerability / adverse events in HFrEF patients. In kind it is in vivo, human. The procedure, abridged:
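In a blinded, placebo-controlled study, stable HFrEF patients on guideline therapy were randomised 3:1 in sequential cohorts. Each received one oral liquid dose (10, 30 or 90 mg) or placebo after an ≥8 h fast. Monitoring ran 5 h post-dose, with a follow-up visit on Day 5 ± 1 (exam, ECG, blood and urine labs). Adverse events were recorded at each visit per protocol.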

The test system of series [5] is HFrEF patients. The series is described as follows: 12-lead ECG QTc and Holter arrhythmia monitoring in HFrEF patients. The format is in vivo, human. The procedure, abridged: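 HFrEF patients fasted ≥8 h took one oral liquid dose of test compound (10, 30 or 90 mg) or placebo, randomised 3:1. 12-lead ECG at baseline, 120 ± 15 min post-dose and Day 5 ± 1. Continuous bedside telemetry plus Holter recording. Holter gave hourly supraventricular and ventricular runs and ectopic-beat burden versus pre-dose.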

For series [6], the system named is plasma cGMP and cAMP levels. The series is described as follows: Plasma cAMP and cGMP by LC/MS/MS in HFrEF patients. In kind it is in vivo, human. The settings on record: baseline versus 2 hours after dosing. The procedure, abridged: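 HFrEF patients received one oral dose of test compound (10, 30 or 90 mg) or placebo. Plasma was sampled at baseline and 2 h post-dose and stored frozen. cAMP and cGMP were measured by a validated LC/MS/MS method with quantitation limits of 20 to 5000 […].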

The test system of another series is PDE1A. The following applies: read-out: IC50 for PDE1A; cited from earlier work.
The next series concerns PDE1C. The following applies: read-out: IC50 for PDE1C; cited from earlier work.
A further series relates to PDE3. The following applies: cited from earlier work.
The subject of the next series is PDE5. The following applies: cited from earlier work.
For another series, the system named is PDE1. The following applies: cited from earlier work.
Another series has as its system rats. The following applies: cited from earlier work.

A word on the half-life: it is how long it takes for the measured level to halve. Lower therefore signals fast loss. One may read the Tmax as the time at which the peak concentration occurs. One may read the IC50 as the point on the concentration scale where inhibition reaches its midpoint. As to `CN1C(=O)c2c(nn(Cc3ccc(-c4cccc(F)n4)cc3)c2Nc2ccccc2)N2C1=N[C@@H]1CCC[C@@H]12` [ITI-214], the “drug level as % of peak concentration” value in [1] (after five days, at each dose) is 2-3%. Besides, the “time at which peak concentration was achieved” value in series [1] (after oral dosing) was not above 45 min. Also, in series [1] (human, plasma, oral), the half-life was approximately 22 h. Also, in series [1] (human, plasma, po, 90 mg), the time of peak concentration (Tmax) lay in the range of 0.75 to 1.1 h. The “diastolic BP change” value in the series with HFrEF patients [2] (over 2 hours post-dose, each dose) is on record as “declined”. The “increase in heart rate” value in the series with HFrEF patients [2] (single oral dose 10-90 mg) is reported as 5-9 bpm. In addition, the “orthostatic SBP changes versus placebo” value in the series with HFrEF patients [2] (upon standing) is listed as “No SBP changes were significantly different”. In addition, in the series on HFrEF patients [3] (10 mg, baseline to 120 minutes), the “median change in PWRi (mean LV power index)” value is 0.018 (IQR 0.122) Watts/mL^2·10^4 and the “median rise in cardiac output” value is 0.717 L/min. Also, the “E/E’” value with HFrEF patients [3] (30 mg) is “small rise”. Besides, in the series with HFrEF patients [3] (30 mg, baseline to 120 minutes), the “change in systemic vascular resistance” value is −564 dynes·s/cm^−5, the “median change in PWRi (mean LV power index)” value is reported as 0.143 (IQR 0.154) Watts/mL^2·10^4 and the “median rise in cardiac output” value worked out at 0.830 L/min. In the series on HFrEF patients [3] (90 mg, baseline to 120 minutes), the “change in systemic vascular resistance” value is recorded as −370 dynes·s/cm^−5, the “median change in PWRi (mean LV power index)” value was 0.083 (IQR 0.126) Watts/mL^2·10^4 and the “median rise in cardiac output” value is on record as 0.666 L/min. For the same compound, in the series with HFrEF patients [3] (90 mg, pre versus post dose), the “percent increase in cardiac output” value worked out at 18% and the “percent increase in mPWRi” value worked out at 33%. Further, the “total LV afterload (Ea)” value in the series with HFrEF patients [3] (all doses) is “significantly reduced”. In addition, in the series on HFrEF patients [3] (baseline to 120 minutes), the end-diastolic volume entry was “little effect” and the isovolumic relaxation time result is “little effect”. In addition, in the series on HFrEF patients [4] (27 subjects treated), the “feeling hot, share of subjects” value worked out at 7%; the “headache, share of subjects” value is listed as 7%; the “hypotension, share of subjects” value was 11%; the “orthostatic hypotension, share of subjects” value came out at 11%. Moreover, in the series on HFrEF patients [4] (27 subjects treated), the “parosmia, share of subjects” value was 15% and the “taste disorder, share of subjects” value turned out to be 7%. In addition, the “subjects with mild adverse events” value in the series on HFrEF patients [4] (all ITI-214 doses) was 11 of the 27 subjects. For the same compound, in the series with HFrEF patients [4] (any time in the study), the serious adverse events result is listed as “no serious adverse events”. For the same compound, the tolerability result in the series on HFrEF patients [4] (single dose) was “well-tolerated”. In addition, the “change in QTc” value in the series on HFrEF patients [5] (10 mg, 120 minutes post-dose versus baseline) worked out at 1 ± 9 ms. For the same compound, the “change in QTc” value in the series on HFrEF patients [5] (10 mg, Day 5 versus baseline) is -13 ± 17 ms. Moreover, the “change in QTc” value with HFrEF patients [5] (30 mg, 120 minutes post-dose versus baseline) was -4 ± 18 ms. Moreover, the “change in QTc” value in the series with HFrEF patients [5] (30 mg, Day 5 versus baseline) is -19 ± 22 ms. The “change in QTc” value with HFrEF patients [5] (90 mg, 120 minutes post-dose versus baseline) was -4 ± 24 ms. In addition, the “change in QTc” value in the series on HFrEF patients [5] (90 mg, Day 5 versus baseline) was -16 ± 19 ms. Besides, in the series on HFrEF patients [5] (compared to pre-dosing), the “arrhythmia outcomes (Holter)” value is listed as “no clinical change”. Moreover, in series [6], the “plasma cAMP level” value is “did not significantly change” and the “plasma cGMP level” value is reported as “did not significantly change”. Also, the IC50 with PDE1A is 0.035 nM. Further, the IC50 in the series on PDE1C is 0.035 nM. Further, the “selectivity for PDE1 over PDE3” value with PDE3 is reported as 94,000 fold. Also, in the series on PDE5, the “selectivity for PDE1 over PDE5” value is 19,000 fold. In addition, the “potency relative to either Lu-compound (more potent)” value in the series with PDE1 (versus LuAF41228 and LuAF58027) is listed as more than 1000 x.

`CCC(CC)Nc1ncnc2c(OC)c(OC)ccc12` [LuAF41228]: the “lowering of blood pressure” value with rats is not below 15 mmHg.

Consider `CCOC(=O)C1=C[C@]2(CC)CCCN3CCc4c(n1c1ccccc41)[C@@H]32` [vinpocetine, reference compound], for which, in the series with PDE1, the “PDE1 inhibitor potency relative to ITI-214 (less potent)” value was < 10^6.
